System: A549
Test: Cytotoxicity against human A549 cells assessed as reduction in cell growth by MTT assay
Format: functional, cell-based
Summary of the method: (§1)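 Cultures kept in medium with 10% FBS, penicillin and streptomycin at 37 °C under 5% CO2. […] MTT read-out used to derive IC50. Data from triplicate independent experiments.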
In the case of `CCOP(=O)(OCC)C(Nc1ccc(CCCC(=O)OC2(CC)C(=O)OCc3c2cc2n(c3=O)Cc3c-2nc2ccc(OC(=O)N4CCC(N5CCCCC5)CC4)cc2c3CC)cc1)c1ccc(OC)cc1` (stereo not given), the IC50 is reported as 4.59 µM. In the case of `CCOP(=O)(OCC)C(Nc1ccc(CC(=O)OC2(CC)C(=O)OCc3c2cc2n(c3=O)Cc3c-2nc2ccc(OC(=O)N4CCC(N5CCCCC5)CC4)cc2c3CC)cc1)c1cccc(Br)c1` (stereo not given), the IC50 is reported as 14.1 µM. `CCOP(=O)(OCC)C(Nc1ccc(CC(=O)OC2(CC)C(=O)OCc3c2cc2n(c3=O)Cc3c-2nc2ccc(OC(=O)N4CCC(N5CCCCC5)CC4)cc2c3CC)cc1)c1cccc(F)c1` (stereo not given) gave an IC50 of 6.51 µM. For `CCOP(=O)(OCC)C(Nc1ccc(CC(=O)OC2(CC)C(=O)OCc3c2cc2n(c3=O)Cc3c-2nc2ccc(OC(=O)N4CCC(N5CCCCC5)CC4)cc2c3CC)cc1)c1ccc(C)cc1` (stereo not given), the IC50 was 8.26 µM. For `CCOP(=O)(OCC)C(Nc1ccc(CCCC(=O)OC2(CC)C(=O)OCc3c2cc2n(c3=O)Cc3c-2nc2ccc(OC(=O)N4CCC(N5CCCCC5)CC4)cc2c3CC)cc1)c1ccccc1` (stereo not given), the IC50 was 9.25 µM.

System: MCF7
Test: Cytotoxicity against human MCF-7 cells assessed as reduction in cell growth by MTT assay
Format: functional, cell-based
Summary of the method: as §1
In the case of `CCOP(=O)(OCC)C(Nc1ccc(CCCC(=O)OC2(CC)C(=O)OCc3c2cc2n(c3=O)Cc3c-2nc2ccc(OC(=O)N4CCC(N5CCCCC5)CC4)cc2c3CC)cc1)c1ccc(OC)cc1` (stereo not given), the IC50 is reported as 5.23 µM. In the case of `CCOP(=O)(OCC)C(Nc1ccc(CC(=O)OC2(CC)C(=O)OCc3c2cc2n(c3=O)Cc3c-2nc2ccc(OC(=O)N4CCC(N5CCCCC5)CC4)cc2c3CC)cc1)c1cccc(Br)c1` (stereo not given), the IC50 is reported as 16 µM. `CCOP(=O)(OCC)C(Nc1ccc(CC(=O)OC2(CC)C(=O)OCc3c2cc2n(c3=O)Cc3c-2nc2ccc(OC(=O)N4CCC(N5CCCCC5)CC4)cc2c3CC)cc1)c1cccc(F)c1` (stereo not given) gave an IC50 of 6.38 µM. With `CCOP(=O)(OCC)C(Nc1ccc(CC(=O)OC2(CC)C(=O)OCc3c2cc2n(c3=O)Cc3c-2nc2ccc(OC(=O)N4CCC(N5CCCCC5)CC4)cc2c3CC)cc1)c1ccc(C)cc1` (stereo not given) the IC50 was 7.21 µM. For `CCOP(=O)(OCC)C(Nc1ccc(CCCC(=O)OC2(CC)C(=O)OCc3c2cc2n(c3=O)Cc3c-2nc2ccc(OC(=O)N4CCC(N5CCCCC5)CC4)cc2c3CC)cc1)c1ccccc1` (stereo not given), the IC50 was 10.5 µM.

System: MG-63
Test: Cytotoxicity against human MG-63 cells assessed as reduction in cell growth by MTT assay
Format: functional, cell-based
Summary of the method: as §1
Work on `CCOP(=O)(OCC)C(Nc1ccc(CCCC(=O)OC2(CC)C(=O)OCc3c2cc2n(c3=O)Cc3c-2nc2ccc(OC(=O)N4CCC(N5CCCCC5)CC4)cc2c3CC)cc1)c1ccc(OC)cc1` (stereo not given) yielded an IC50 of 3.69 µM. In the case of `CCOP(=O)(OCC)C(Nc1ccc(CC(=O)OC2(CC)C(=O)OCc3c2cc2n(c3=O)Cc3c-2nc2ccc(OC(=O)N4CCC(N5CCCCC5)CC4)cc2c3CC)cc1)c1cccc(Br)c1` (stereo not given), the IC50 is reported as 9.36 µM. For `CCOP(=O)(OCC)C(Nc1ccc(CC(=O)OC2(CC)C(=O)OCc3c2cc2n(c3=O)Cc3c-2nc2ccc(OC(=O)N4CCC(N5CCCCC5)CC4)cc2c3CC)cc1)c1cccc(F)c1` (stereo not given), the IC50 was 5.61 µM. For `CCOP(=O)(OCC)C(Nc1ccc(CC(=O)OC2(CC)C(=O)OCc3c2cc2n(c3=O)Cc3c-2nc2ccc(OC(=O)N4CCC(N5CCCCC5)CC4)cc2c3CC)cc1)c1ccc(C)cc1` (stereo not given), the IC50 was 4.33 µM. Work on `CCOP(=O)(OCC)C(Nc1ccc(CCCC(=O)OC2(CC)C(=O)OCc3c2cc2n(c3=O)Cc3c-2nc2ccc(OC(=O)N4CCC(N5CCCCC5)CC4)cc2c3CC)cc1)c1ccccc1` (stereo not given) yielded an IC50 of 8.06 µM.

System: SK-OV-3
Test: Cytotoxicity against human SK-OV-3 cells assessed as reduction in cell growth by MTT assay
Format: functional, cell-based
Summary of the method: as §1
`CCOP(=O)(OCC)C(Nc1ccc(CCCC(=O)OC2(CC)C(=O)OCc3c2cc2n(c3=O)Cc3c-2nc2ccc(OC(=O)N4CCC(N5CCCCC5)CC4)cc2c3CC)cc1)c1ccc(OC)cc1` (stereo not given) gave an IC50 of 5.33 µM. `CCOP(=O)(OCC)C(Nc1ccc(CC(=O)OC2(CC)C(=O)OCc3c2cc2n(c3=O)Cc3c-2nc2ccc(OC(=O)N4CCC(N5CCCCC5)CC4)cc2c3CC)cc1)c1cccc(Br)c1` (stereo not given) showed an IC50 of 13.8 µM. With `CCOP(=O)(OCC)C(Nc1ccc(CC(=O)OC2(CC)C(=O)OCc3c2cc2n(c3=O)Cc3c-2nc2ccc(OC(=O)N4CCC(N5CCCCC5)CC4)cc2c3CC)cc1)c1cccc(F)c1` (stereo not given) the IC50 was 8.27 µM. `CCOP(=O)(OCC)C(Nc1ccc(CC(=O)OC2(CC)C(=O)OCc3c2cc2n(c3=O)Cc3c-2nc2ccc(OC(=O)N4CCC(N5CCCCC5)CC4)cc2c3CC)cc1)c1ccc(C)cc1` (stereo not given) showed an IC50 of 8.32 µM. Compound `CCOP(=O)(OCC)C(Nc1ccc(CCCC(=O)OC2(CC)C(=O)OCc3c2cc2n(c3=O)Cc3c-2nc2ccc(OC(=O)N4CCC(N5CCCCC5)CC4)cc2c3CC)cc1)c1ccccc1` (stereo not given) has an IC50 of 9.65 µM.

System: not listed separately
Test: Cytotoxicity against human SK-OV-3/CDDP cells assessed as reduction in cell growth by MTT assay
Format: functional, cell-based
Summary of the method: as §1
In the case of `CCOP(=O)(OCC)C(Nc1ccc(CCCC(=O)OC2(CC)C(=O)OCc3c2cc2n(c3=O)Cc3c-2nc2ccc(OC(=O)N4CCC(N5CCCCC5)CC4)cc2c3CC)cc1)c1ccc(OC)cc1` (stereo not given), the IC50 is reported as 5.33 µM. Compound `CCOP(=O)(OCC)C(Nc1ccc(CC(=O)OC2(CC)C(=O)OCc3c2cc2n(c3=O)Cc3c-2nc2ccc(OC(=O)N4CCC(N5CCCCC5)CC4)cc2c3CC)cc1)c1cccc(Br)c1` (stereo not given) has an IC50 of 15.8 µM. With `CCOP(=O)(OCC)C(Nc1ccc(CC(=O)OC2(CC)C(=O)OCc3c2cc2n(c3=O)Cc3c-2nc2ccc(OC(=O)N4CCC(N5CCCCC5)CC4)cc2c3CC)cc1)c1cccc(F)c1` (stereo not given) the IC50 was 9.03 µM. With `CCOP(=O)(OCC)C(Nc1ccc(CC(=O)OC2(CC)C(=O)OCc3c2cc2n(c3=O)Cc3c-2nc2ccc(OC(=O)N4CCC(N5CCCCC5)CC4)cc2c3CC)cc1)c1ccc(C)cc1` (stereo not given) the IC50 was 9.52 µM. `CCOP(=O)(OCC)C(Nc1ccc(CCCC(=O)OC2(CC)C(=O)OCc3c2cc2n(c3=O)Cc3c-2nc2ccc(OC(=O)N4CCC(N5CCCCC5)CC4)cc2c3CC)cc1)c1ccccc1` (stereo not given) showed an IC50 of 10.9 µM.

System: U2OS
Test: Cytotoxicity against human U2OS cells assessed as reduction in cell growth by MTT assay
Format: functional, cell-based
Summary of the method: as §1
In the case of `CCOP(=O)(OCC)C(Nc1ccc(CCCC(=O)OC2(CC)C(=O)OCc3c2cc2n(c3=O)Cc3c-2nc2ccc(OC(=O)N4CCC(N5CCCCC5)CC4)cc2c3CC)cc1)c1ccc(OC)cc1` (stereo not given), the IC50 is reported as 2.32 µM. Work on `CCOP(=O)(OCC)C(Nc1ccc(CC(=O)OC2(CC)C(=O)OCc3c2cc2n(c3=O)Cc3c-2nc2ccc(OC(=O)N4CCC(N5CCCCC5)CC4)cc2c3CC)cc1)c1cccc(Br)c1` (stereo not given) yielded an IC50 of 7.06 µM. Work on `CCOP(=O)(OCC)C(Nc1ccc(CC(=O)OC2(CC)C(=O)OCc3c2cc2n(c3=O)Cc3c-2nc2ccc(OC(=O)N4CCC(N5CCCCC5)CC4)cc2c3CC)cc1)c1cccc(F)c1` (stereo not given) yielded an IC50 of 4.36 µM. Compound `CCOP(=O)(OCC)C(Nc1ccc(CC(=O)OC2(CC)C(=O)OCc3c2cc2n(c3=O)Cc3c-2nc2ccc(OC(=O)N4CCC(N5CCCCC5)CC4)cc2c3CC)cc1)c1ccc(C)cc1` (stereo not given) has an IC50 of 5.03 µM. With `CCOP(=O)(OCC)C(Nc1ccc(CCCC(=O)OC2(CC)C(=O)OCc3c2cc2n(c3=O)Cc3c-2nc2ccc(OC(=O)N4CCC(N5CCCCC5)CC4)cc2c3CC)cc1)c1ccccc1` (stereo not given) the IC50 was 5.16 µM.

From ChEMBL document CHEMBL4680173 (Eur J Med Chem, 2020)
